Hits are enriched below; roughly 5.1% of the tested compounds scored in any of these assays.
STAT1 blocker = STAT1 signaling inhibition | 200,000 compounds, 0.35% hits | inhibition, % at 5.5 µM | NIH 3T3 STAT1-luciferase reporter, IFN-gamma, luminescence;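 active = inhibition above a set limit, the mean inhibition across all tested compounds plus 3 SD, cut at about 34% in these data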
STAT3 inh-1 = STAT3 signaling inhibition; U3A cells, IL-6 STAT3-luciferase reporter, luminescence; host cell line lacks STAT1; 190,000 compounds, 0.89% hits; inhibition, % at 5.5 µM;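 active = inhibition above the mean inhibition across all screened compounds plus 3 SD, cut at about 44% in these data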
STAT3 activator = STAT3 signaling activation. U3A cells, IL-6 STAT3-luciferase reporter, luminescence; 100% = signal with IL-6 EC80 alone. activation (% of control), % at 5.6 µM. 190,000 compounds, 0.91% hits. AID 871;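 active = activation above the screen-wide mean of compound activation plus 3 SD, cut at about 130% in these data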
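system = STAT3-luciferase reporter U3A cells | reagent = IL-6 stimulus at 33 ng/mL final | timing = 1 h compound pre-exposure, 6 h IL-6 stimulation, 37 °C | measured by = luminescence | evaluation = % activation versus median of IL-6-stimulated wells | control set = IL-6-only wells as 100% reference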
NF-kB neuron act = raises NF-kB expression in human neuronal cells | NF-kB reporter expression; hits give high values | fold change at 12.5 µM | 190,000 compounds, 1.6% hits | AID 1239; in the data active = fold change above about 3.3
APP 5'UTR act = APP 5'UTR luciferase reporter activation; SH-SY5Y APP 5'UTR luciferase reporter, luminescence; zero percent = DMSO vehicle wells; activation, % at 2 µM; 190,000 compounds, 1% hits; AID 1276;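 active = activation above a set limit, based on mean plus 3 SD of controls, cut at about 140% in these data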
STAT1 act = increases IFN-gamma driven STAT1 reporter signal | NIH 3T3 STAT1-luciferase reporter, luminescence; 100% = IFN-gamma alone, no compound | activation (% of control), % at 5.5 µM | 200,000 compounds, 2.6% hits;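 active = activation above the screen-wide mean activation plus 3 SD, cut at about 130% in these data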
STAT3 inh-2 = STAT3 inhibition, confirmation assay; shares compounds with STAT3 inh-1; U3A cells, IL-6 STAT3 luciferase reporter, luminescence; cell line lacks STAT1; inhibition, % at 5.7 µM; 1,200 compounds, 45% hits;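 active = inhibition above the hit cutoff computed for the primary STAT3 screen, cut at about 44% in these data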
NFkB inh STAT3ct = NF-kappaB inhibition in STAT3 inhibitor counter-screen; shares compounds with STAT3 inh-1; HEK293T NF-kB luciferase reporter, TNF-alpha induced; inhibition, % at 5.7 µM; 1,200 compounds, 36% hits; AID 1308;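 active = inhibition above the mean of solvent-only control wells plus 3 SD, cutoff set per campaign, cut at about 13% in these data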
STAT1 inh 2 = inhibits STAT1, counter-screen to STAT3 inhibitors | shares compounds with STAT3 inh-1 | NIH 3T3 STAT1-luciferase reporter, IFN-gamma induced, luminescence | inhibition, % at 5.7 µM | 1,200 compounds, 27% hits | AID 1317;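 active = inhibition above the mean plus 3 SD of solvent-only control wells, limit set per screening run, cut at about 16% in these data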
Hits are given with their value; n = inactive; x = no result given.

SMILES	STAT1 blocker	STAT3 inh-1	STAT3 activator	NF-kB neuron act	APP 5'UTR act	STAT1 act	STAT3 inh-2	NFkB inh STAT3ct	STAT1 inh 2
COc1ccc(C(=O)Nc2ccc(C3CC3(Cl)Cl)cc2)cc1 (stereo not drawn)	n	n	n	x	n	n	x	x	x
CCCCOc1ccc(Br)cc1CSC(=N)N	n	58	n	n	n	n	71	25	21
O=C(O)CN1CCc2ccccc2C1	n	n	n	n	n	n	x	x	x
CCOC(=O)c1csc(Nc2nc3ccc(F)cc3s2)n1	n	n	n	n	n	n	x	x	x
CC(C)C(=O)Nc1ccc(NC(=O)c2ccccn2)cn1	n	53	n	n	n	n	n	n	n
COc1ccc(-n2c(C)nc3c(cnn3-c3ccc(Cl)cc3)c2=O)cc1	n	52	n	n	n	n	n	n	n
N#Cc1c(/N=C/c2cccs2)sc2c1CCCCC2	n	67	n	n	148	n	n	n	n
NNC(=O)c1cccc(COc2cccc(Br)c2)c1	n	n	n	n	n	n	x	x	x
Cc1ccc(Cn2ncc3c(N4CCN(c5ccc(C)cc5)CC4)ncnc32)cc1	n	68.9	n	n	n	n	63.0	20.1	n
O=C(Nc1ccc(F)c(F)c1)c1cnc(-c2ccccc2)nc1-c1ccccc1	n	n	n	n	n	n	x	x	x
O=C1c2ccccc2-c2nnc(-c3ccccc3)cc21	n	52	n	3.3	n	n	55	33	16
Cc1ccc(/C=C/C(=O)NC2=NCCS2)cc1	n	71	n	5.6	180	147	n	n	n
CC(C)C(NC(=O)c1ccc(C(C)(C)C)cc1)C(=O)Nc1cccc(S(N)(=O)=O)c1 (stereo not drawn)	n	44	n	n	n	n	n	n	n
COc1ccc2c(c1)oc(=O)c1c3ccccc3[nH]c21	n	60	n	n	n	n	62	n	n
CCCc1n[nH]c2c1/C(=N/O)CC(c1ccccc1)C2 (stereo not drawn)	n	45	n	n	n	n	44	n	n
COc1ccc(-c2noc(-c3ccc(Cl)cc3[N+](=O)[O-])n2)cc1OC	n	n	n	n	n	n	x	x	x
CCCCCc1ccc(OCCCC[n+]2cccc(C)c2)c(CCCCC)c1	n	58	n	n	n	n	48	n	26
CNc1nc2c(c(=O)n(C)c(=O)n2C)n1Cc1ccccc1	n	55	n	n	n	n	n	13	18
Cc1cccc(Oc2ccc(NC(=O)c3ccccc3C(=O)O)cc2)c1C	n	n	n	n	n	n	x	x	x
COc1ccc(C(=O)Nn2c(SCC(=O)NCc3ccco3)nc3ccccc3c2=O)cc1	n	66.7	n	n	n	n	n	23.7	n
COc1cccc(/C=N/Nc2nccnc2Cl)c1O	n	83	n	6.2	n	n	n	24	n
Cc1cc(C(=O)Nc2nc3c(s2)CCCC3)cs1	n	52	n	6.4	n	136	n	n	n
CCOc1ccccc1N1CC(O)=C(c2nc3ccccc3s2)C1=N	n	n	n	n	n	n	x	x	x
O=C(Nc1ccc(S(=O)(=O)N2CCN(Cc3ccccc3)CC2)cc1)c1cnccn1	n	82	n	n	n	n	75	25	23
CC(OC(=O)c1snc(C(=O)NC2CCCCC2)c1N)C(=O)NC1CCCCC1 (stereo not drawn)	n	n	n	n	n	n	x	x	x
SMILES	STAT1 blocker	STAT3 inh-1	STAT3 activator	NF-kB neuron act	APP 5'UTR act	STAT1 act	STAT3 inh-2	NFkB inh STAT3ct	STAT1 inh 2
CC(C)OC(=O)CSc1nc2cc3c(cc2cc1C#N)OCO3	n	n	n	n	n	n	x	x	x
Clc1ccc(-c2cn3nc4c(nc3n2)CCCC4)cc1	n	51	n	n	191	n	n	n	n
COc1ccc(OCC(=O)Nc2nccs2)cc1	n	69	n	3.9	n	n	n	n	n
Cc1ccc(C(=O)Nc2ccnc(-c3cccnc3)n2)cc1	n	n	n	n	n	n	x	x	x
O=C(Nc1nc(-c2ccc3ccccc3c2)cs1)C1CCN(S(=O)(=O)c2cccs2)CC1	n	n	n	n	n	n	x	x	x
Cc1noc(NS(=O)(=O)c2ccc(N/C=C\C(=O)c3ccc4c(c3)OCO4)cc2)c1C	n	n	n	n	n	n	x	x	x
Cc1ccc(Oc2ccc(C(=O)NCc3ccncc3)cc2)cc1	n	52	n	n	n	n	44	n	n
CCCc1ccc(OCC(=O)NNC(=O)c2cccnc2)cc1	n	n	n	n	n	n	x	x	x
Cc1ccc2nc(-c3cc(N)cc(N)c3)oc2c1	n	43	n	n	n	n	n	n	n
CCOc1ccc(Cc2noc3c2C(=O)CC(C)(C)C3)cc1OCC	n	n	n	n	n	n	x	x	x
COc1cc(NC(=O)c2ccc3c(c2)OCCO3)ccc1NC(=O)c1cccs1	n	n	n	n	n	n	x	x	x
O=C(CCCOc1ccccc1)N1CCCCC1	n	48	n	n	n	n	n	n	n
COc1cccc(NC(=O)NC2CCCc3ccccc32)c1 (stereo not drawn)	n	n	n	n	n	n	x	x	x
COc1cc(/C=N\n2nnnc2N)ccc1OCc1ccc(F)cc1	n	n	n	n	n	n	x	x	x
Cc1cc(/C=N/NC(=O)c2cccc(N(C)C)c2)c(C)n1-c1cc(C(=O)O)cc(C(=O)O)c1	n	n	n	n	n	n	x	x	x
COc1ccccc1N(CC(=O)NC1CCCC1)C(=O)c1oc(C(C)(C)C)cc1C	n	n	n	n	n	n	x	x	x
Cc1ccc(CNC(=O)c2cc3c(C)nc4ccccc4c3o2)cc1	n	54	n	n	n	n	n	n	24
COc1nc(-c2ccc(C)cc2)ccc1-c1noc(-c2ccco2)n1	n	n	n	n	n	n	x	x	x
Cc1csc2ncnc(NCCc3ccccn3)c12	35	72	n	n	n	n	75	25	24
CCn1c(/C=C2/C(=O)N(C)c3ccccc32)nc2ccccc2c1=O	n	n	n	n	n	n	x	x	x
O=C(Cc1ccccc1)NNC(=O)Nc1ccccc1	n	n	n	n	n	n	x	x	x
Cc1cc(OCCn2cc(/C(N)=N/O)c3ccccc32)ccc1Cl	n	n	n	n	n	n	x	x	x
O=C(c1ccccc1)N1CCN(Cc2c[nH]c3ccccc23)CC1	n	n	n	n	n	n	x	x	x
CCOC(=O)c1ccc(NC(=O)c2ccc(C)c(S(=O)(=O)N3CCOCC3)c2)cc1	n	72.2	n	n	n	n	69.0	21.7	n
CCn1c(-c2sc(-c3ccccc3)nc2C)n[nH]c1=S	n	n	n	n	n	n	x	x	x

Bioassay records (PubChem)
